Data published in ChEMBL document CHEMBL4138193, “Novel indole and triazole based hybrid molecules exhibit potent anti-adipogenic and antidyslipidemic activity by activating Wnt3a/β-catenin pathway” (Eur J Med Chem, 2018).
Active and inactive are the calls of the source. The rule behind the calls is not given here.

What was measured:
Syrian golden hamster [1] = test: Induction of reverse cholestrol transport in high fat diet-induced dyslipidemia Syrian Golden hamster model assessed as reduction in liver weight at 100 mg/kg, po administered for 1 week; format: functional, organism-based; details: Mesocricetus auratus
In short: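 Male Syrian Golden hamsters on 45% kCal HFD, dosed 100 mg/kg p.o. in 0.5% NaCMC for one week, 4 per group. Food intake and body weight recorded daily. At the end, animals were saline-perfused and liver and eWAT were excised and weighed. Paraffin sections stained with H&E and imaged at 20x.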

3T3-L1 [2] = test: Cytotoxicity against mouse 3T3L1 cells at 1 to 1000 uM after 24 hrs by MTT assay; format: cell-based; details: 3t3-l1, 24 h
In short: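 3T3-L1 cells seeded at 1×10^4 per well and grown 24 hr, then exposed to 1–1000 µM for 24 hr. Medium was replaced with MTT medium ([…]) for 3 hr and the formazan dissolved in DMSO. Absorbance read at 570 nm; three independent experiments, mean ± SD.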

Homo sapiens = species on record: Homo sapiens; test: Anti-adipogenic activity in human differentiated MSC assessed as reduction in lipid accumulation at 5 to 20 uM after 20 mins by Oil Red O staining based microscopic method; format: functional
In short: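 C3H10T1/2 or hMSC adipocytes differentiated alongside 5, 10 or 20 µM compound in differentiation media, stained with Oil red O. Images taken by bright-field microscopy at 10x and 20x, representative of three independent experiments.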

3T3-L1 [3] = test: Cell cycle arrest in mouse 3T3L1 cells assessed as reduction in accumulation at S phase at 10 to 20 uM after 16 hrs by propidium iodide-staining based flow cytometry; format: functional
In short: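 Confluent 3T3-L1 preadipocytes given differentiation medium (0.5 mM IBMX, 5 µg/ml insulin, 250 nM dexamethasone) with 10 or 20 µM for 16 and 24 hr. Cells trypsinized, fixed in ice-cold 70% ethanol for 2 hr, stained with propidium iodide (40 µg/ml in RNase A buffer, 30 min, room temperature). Flow cytometry gave the fractions in G1, S and G2/M; three independent experiments.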

Mus musculus [4] = species on record: Mus musculus; test: Activation of Wnt3a/beta-catenin in mouse 3T3L1 cells assessed as down-regulation of CDK2 expression at 20 uM after 16 to 24 hrs by Western blot analysis; format: cell-based
In short: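 3T3-L1 cells given MDI differentiation media (0.5 mM IBMX, 5 µg/ml insulin, 250 nM dexamethasone) with or without 20 µM compound. Proteins isolated at 16 and 24 h and probed by Western blot for CDK2, CDK4, CDK6, cyclin D1 and D3. Densitometry normalized to actin, n=3, mean ± SD, Student t test.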

Mus musculus [5] = species on record: Mus musculus; test: Activation of Wnt3a/beta-catenin in mouse 3T3L1 cells assessed as down-regulation of C/EBPalpha mRNA expression at 20 uM by qRT-PCR analysis; format: cell-based
In short: (§1)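 3T3-L1 cells differentiated with IBMX/dexamethasone/insulin media with or without 20 µM compound over the differentiation period. RNA extracted with TRIZOL, 500 ng reverse-transcribed to cDNA, then quantitative real-time PCR. Three independent experiments run in triplicate, mean ± SD, one-way ANOVA with Bonferroni posttest.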

Mus musculus [6] = species on record: Mus musculus; test: Activation of Wnt3a/beta-catenin in mouse 3T3L1 cells assessed as down-regulation of AP2 mRNA expression at 20 uM by qRT-PCR analysis; format: cell-based; in short: as §1
Mus musculus [7] = species on record: Mus musculus; test: Activation of Wnt3a/beta-catenin in mouse 3T3L1 cells assessed as down-regulation of CDK2 expression at 20 uM after 16 to 24 hrs in presence of FH353 by Western blot analysis; format: cell-based
In short: (§2)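 Confluent 3T3-L1 cells given differentiation media (IBMX/insulin/dexamethasone) with 20 µM compound, with or without the β-catenin/TCF inhibitor FH353 (10 µM). Proteins isolated at 16 and 24 h and Western blotted after SDS-PAGE and nitrocellulose transfer. Blocking in 5% milk/TBS-T, primary antibody overnight at 4 °C, chemiluminescent detection, β-actin control, three independent experiments.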

Mus musculus [8] = species on record: Mus musculus; test: Activation of Wnt3a/beta-catenin in mouse 3T3L1 cells assessed as down-regulation of CDK4 expression at 20 uM after 16 to 24 hrs in presence of FH353 by Western blot analysis; format: cell-based; in short: as §2
Mus musculus [9] = species on record: Mus musculus; test: Activation of Wnt3a/beta-catenin in mouse 3T3L1 cells assessed as down-regulation of CDK6 expression at 20 uM after 16 to 24 hrs in presence of FH353 by Western blot analysis; format: cell-based; in short: as §2
Syrian golden hamster [10] = test: Anti-dyslipidemic activity in high fat diet-induced dyslipidemia Syrian Golden hamster model assessed as decrease in serum ALT levels at 100 mg/kg, po administered for 1 week followed by overnight fasting post last dose by clinical bio-analyzer analysis; format: functional, organism-based; details: Mesocricetus auratus
In short: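 Male Syrian golden hamsters (8–10 wk, 100–120 g), 4 per group, given 45% kcal HFD for 4 days, then 100 mg/kg p.o. in 0.5% NaCMC daily for one week alongside HFD. Blood taken from retro-orbital plexus after overnight fast. TG, HDL, LDL, ALT, AST measured on a clinical bio-analyzer and NEFA by kit. Mean ± SEM, one-way ANOVA with Bonferroni.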

Syrian golden hamster [11] = test: Anti-adipogenic activity in high fat diet-induced dyslipidemia Syrian Golden hamster model assessed as increase in beta-catenin levels in eWAT at 100 mg/kg, po administered for 1 week by Western blot analysis; format: functional, organism-based; details: Mesocricetus auratus
In short: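 Male Syrian golden hamsters (8–10 wk, 100–120 g) fed 45% kcal HFD for 4 days, then dosed orally at 100 mg/kg in 0.5% NaCMC for one week, n=4 per group. Fenofibrate 100 mg/kg p.o. used as positive control. Epididymal WAT proteins Western blotted, three independent experiments.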

Syrian golden hamster [12] = test: Induction of reverse cholestrol transport in high fat diet-induced dyslipidemia Syrian Golden hamster model assessed as increase in LXR1alpha mRNA expression in liver at 100 mg/kg, po administered for 1 week by qRT-PCR analysis; format: functional, organism-based; details: Mesocricetus auratus
3T3-L1 [13] = test: Anti-adipogenic activity in mouse 3T3L1 cells assessed as reduction in lipid accumulation at 20 uM measured up to 7 days by Oil Red O staining based leica microscopy; format: functional, cell-based
In short: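 3T3-L1 or C3H10T1/2 cells given 20 µM compound in differentiation media for varied time periods, then stained with Oil red O. Imaged by microscopy at 10x, representative of three independent experiments.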

C3H 10T1/2 = test: Anti-adipogenic activity in mouse C3H10T1/2 cells assessed as reduction in lipid accumulation at early differentiation stage at 20 uM measured up to 3 days by Oil Red O absorbance method; format: functional, cell-based
In short: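 3T3-L1 or C3H10T1/2 cells given 20 µM compound with differentiation media for different time periods. Oil red O stain extracted from accumulated lipid with isopropanol and absorbance read at 492 nm. n=3, mean ± SD, Student t test against MDI+ group.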

Mus musculus [14] = species on record: Mus musculus; test: Activation of Wnt3a/beta-catenin in differentiated mouse 3T3L1 cells assessed as down-regulation of AP2 protein expression at 20 uM after 16 to 24 hrs by Western blot analysis
In short: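 3T3-L1 preadipocytes grown to confluence in high-glucose DMEM/10% FBS, then given differentiation media (0.5 mM IBMX, 5 µg/ml insulin, 250 nM dexamethasone) with or without 20 µM compound. Protein isolated at set time points, lysed with protease/phosphatase inhibitors, BCA-quantified, resolved by 8–12% SDS-PAGE, immunoblotted with ECL detection. β-actin loading control, densitometry normalized to actin, n=3.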

`Cc1ccc(S(=O)(=O)N(Cc2cn(Cc3cccc(F)c3F)nn2)Cc2cn(S(=O)(=O)c3ccc(C)cc3)c3ccccc23)cc1` was tested, and the Activity (Syrian golden hamster [1]) was “Active”, the Activity (3T3-L1 [2]) was “Non-Toxic” and the Activity (Homo sapiens) was “Active”. The Activity (3T3-L1 [3]) was “Active”, the Activity (Mus musculus [4]) was “Active” and the Activity (Mus musculus [5]) was “Active”. For the same compound, the Activity (Mus musculus [6]) was “Active”, the Activity (Mus musculus [7]) was “inactive” and the Activity (Mus musculus [8]) was “inactive”. The Activity (Mus musculus [9]) was “inactive”, the Activity (Syrian golden hamster [10]) was “Active” and the Activity (Syrian golden hamster [11]) was “Active”. For the same compound, the Activity (Syrian golden hamster [12]) was “Active”, the Activity (3T3-L1 [13]) was “Active” and the Activity (C3H 10T1/2) was “Active”. The Activity (Mus musculus [14]) was “Active”.
